The text below walks through data of ChEMBL document CHEMBL1641365, “Synthesis, in vitro and in vivo preliminary evaluation of anti-angiogenic properties of some pyrroloazaflavones” (Bioorg Med Chem, 2011).

Test [1] has as its system HUVEC. As to the kind of experiment: Inhibition of growth factor-induced angiogenesis in HUVEC cells assessed as inhibition of in cell migration at 10^-5 uM after 4 hrs by fluorescence microscopy. Type of test: functional, cell-based. Particulars: Homo sapiens.
The subject of test [2] is HUVEC. As to the kind of experiment: Antiangiogenic activity against FGF2-induced HUVEC assessed as inhibition of cell proliferation at 10^-5 uM after 24 hrs. The settings on record: Homo sapiens. Type of test: functional, cell-based.
In test [3] the test system is HUVEC. As to the kind of experiment: Growth inhibition of HUVEC cells after 20 hrs by MTT assay. Type of test: cell-based. The settings on record: Homo sapiens. An outline of the steps: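 Primary HUVECs, passages 2–4, were seeded at 2 × 10⁴ cells/cm². After 24 h they were exposed to a range of concentrations (10 to 10⁻⁵ µM). After 20 h, MTT (0.5 mg/mL) was read. IC50 is the concentration giving a 50% viability drop versus untreated cells; 10 µM was the top concentration. Values are means ± SD of at least three independent experiments.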

Test [4] has as its system HUVEC. As to the kind of experiment: Antiangiogenic activity against FGF2-induced in HUVEC cells assessed as inhibition of capillary-like formation at 10^-5 uM after 18 hrs by Matrigel assay. Particulars: Homo sapiens. Type of test: functional, cell-based.
In test [5] the test system is HUVEC. As to the kind of experiment: Antiangiogenic activity against FGF2-induced HUVEC assessed as inhibition of cell proliferation at 10^-2 uM after 24 hrs. Particulars: Homo sapiens. Format: functional, cell-based.
Test [6] concerns HUVEC. As to the kind of experiment: Inhibition of growth factor-induced angiogenesis in HUVEC cells assessed as inhibition of cell migration at 10^-2 uM after 4 hrs by fluorescence microscopy. Format: functional, cell-based. The settings on record: Homo sapiens.
For test [7], the system named is HUVEC. As to the kind of experiment: Induction of apoptosis in HUVEC cells assessed as proapoptotic effect after 24 hrs by TUNEL assay. Type of test: functional, cell-based. The settings on record: Homo sapiens.
In the next test the test system is Mus musculus. As to the kind of experiment: Antiangiogenic activity against FGF2-induced C57/BL6 mouse assessed as inhibition of angiogenesis at 0.01 uM, sc after 7 days by Matrigel plug assay. Type of test: functional, organism-based. An outline of the steps: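 Matrigel with heparin, with or without FGF-2 200 ng/plug plus test agent 0.01 µM, injected subcutaneously into the dorsal area of C57/BL6 mice. Animals were killed after 7 days. Plugs were removed and steeped overnight at 4 °C in 0.1% Brij-35 in PBS. Hemoglobin content of the plugs was measured.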

For test [8], the system named is HUVEC. As to the kind of experiment: Antiangiogenic activity against FGF2-induced in HUVEC cells assessed as inhibition of capillary-like formation at 10^-2 uM after 18 hrs by Matrigel assay. Type of test: functional, cell-based. Particulars: Homo sapiens.
For test [9], the system named is HUVEC. As to the kind of experiment: Antiangiogenic activity against FGF2-induced in HUVEC cells assessed as inhibition of morphological change at 10^-2 uM after 18 hrs by capillary-like formation assay. Type of test: functional, cell-based. The settings on record: Homo sapiens.
Test [10] concerns HUVEC. As to the kind of experiment: Antiangiogenic activity against FGF2-induced in HUVEC cells assessed as inhibition of capillary-like formation at 10^-3 uM after 18 hrs by Matrigel assay. The settings on record: Homo sapiens. Format: functional, cell-based.
Test [11] deals with HUVEC. As to the kind of experiment: Antiangiogenic activity against FGF2-induced HUVEC assessed as inhibition of cell proliferation at 10^-3 uM after 24 hrs. Particulars: Homo sapiens. Format: functional, cell-based.
The subject of test [12] is HUVEC. As to the kind of experiment: Antiangiogenic activity against FGF2-induced in HUVEC cells assessed as inhibition of morphological change at 10^-3 uM after 18 hrs by capillary-like formation assay. The settings on record: Homo sapiens.
The subject of test [13] is HUVEC. As to the kind of experiment: Antiangiogenic activity against FGF2-induced in HUVEC cells assessed as inhibition of morphological change at 10^-3 uM after 18 hrs by capillary-like formation assay. Type of test: functional, cell-based. Particulars: Homo sapiens.
Test [14] has as its system HUVEC. As to the kind of experiment: Inhibition of growth factor-induced angiogenesis in HUVEC cells assessed as inhibition of cell migration at 10^-3 uM after 4 hrs by fluorescence microscopy. Type of test: functional, cell-based. The settings on record: Homo sapiens.
In test [15] the test system is HUVEC. As to the kind of experiment: Antiangiogenic activity against FGF2-induced in HUVEC cells assessed as inhibition of capillary-like formation at 10^-4 uM after 18 hrs by Matrigel assay. Type of test: functional, cell-based. Particulars: Homo sapiens.
Test [16] concerns HUVEC. As to the kind of experiment: Antiangiogenic activity against FGF2-induced HUVEC assessed as inhibition of cell proliferation at 10^-4 uM after 24 hrs. Type of test: functional, cell-based. Particulars: Homo sapiens.
Test [17] has as its system HUVEC. As to the kind of experiment: Inhibition of growth factor-induced angiogenesis in HUVEC cells assessed as inhibition of cell migration at 10^-4 uM after 4 hrs by fluorescence microscopy. Format: functional, cell-based. The settings on record: Homo sapiens.

Active and inactive are the calls of the source. No cut-off for these calls is given here. Where only a bound is given, the exact number is not on record here.

Regarding `CC[C@]1(O)C[C@@H]2CN(CCc3c([nH]c4ccccc34)[C@@](C(=O)OC)(c3cc4c(cc3OC)N(C)[C@H]3[C@@](O)(C(=O)OC)[C@H](OC(C)=O)[C@]5(CC)C=CCN6CC[C@]43[C@@H]65)C2)C1` [VINBLASTINE], in the test with HUVEC [1], the inhibition result was “Active”. Besides, the outcome in the test on HUVEC [2] and in the test on HUVEC [4] was Active. In the test on HUVEC [3], this compound displayed an IC50 of 0.049 µM.

With `COc1cccc(-c2cc(O)c3ccc4[nH]ccc4c3n2)c1`, the result in the test with HUVEC [5] and in the test on HUVEC [7] was Active. Besides, the inhibition result with HUVEC [6] was “Active”. The same compound yielded an IC50 in the test with HUVEC [3] of 5.8 µM.

As to `Oc1cc(-c2cccs2)nc2c1ccc1[nH]ccc12`, the IC50 in the test on HUVEC [3] was greater than 10 µM.

Turning to `Cc1cc2c(ccc3c(=O)cc(-c4ccccc4)[nH]c32)[nH]1`, the IC50 in the test with HUVEC [3] is greater than 10 µM.

The compound `O=c1cc(-c2ccc[nH]2)[nH]c2c1ccc1[nH]ccc12` came in with an IC50 in the test on HUVEC [3] greater than 10 µM.

Consider `CCOC(=O)CCn1ccc2c3[nH]c(-c4ccccc4)cc(=O)c3ccc21`, for which the outcome in the test with Mus musculus, with HUVEC [8], in the test on HUVEC [9] and in the test with HUVEC [7] was Active. The inhibition entry with HUVEC [6] was “Active”. The compound further registered an IC50 in the test on HUVEC [3] of 5.7 µM.

On to `O=c1cc(-c2ccccc2)[nH]c2c1ccc1c2ccn1CC1CC1`, for which the result in the test on Mus musculus, with HUVEC [8] and with HUVEC [7] was Active. The result in the test with HUVEC [9] was inactive. The inhibition result in the test with HUVEC [6] is “Active”. The same compound displayed an IC50 in the test on HUVEC [3] of 4.2 µM.

On to `CCn1ccc2c3[nH]c(-c4ccccc4)cc(=O)c3ccc21`, for which the outcome in the test with HUVEC [8] and in the test on HUVEC [7] was Active. The outcome in the test on HUVEC [9] was inactive. In the test with HUVEC [6], the inhibition entry is “Active”. Besides, the concentration for half-maximal inhibition (IC50) with HUVEC [3] is 8.1 µM.

On to `O=[N+]([O-])c1cccc(-c2cc(O)c3ccc4[nH]ccc4c3n2)c1`, for which the result in the test with Mus musculus, in the test with HUVEC [10], with HUVEC [11], with HUVEC [12], with HUVEC [7] and with HUVEC [13] was Active. Moreover, the IC50 with HUVEC [3] came to 0.45 µM. Further, the inhibition entry in the test with HUVEC [14] is “Active”.

With `Oc1cc(-c2ccccc2)nc2c1ccc1[nH]ccc12`, the outcome in the test with HUVEC [15], with Mus musculus, in the test with HUVEC [7] and with HUVEC [16] was Active. Besides, the midpoint of inhibition with HUVEC [3], the IC50, lay at 0.043 µM. The inhibition entry in the test on HUVEC [17] is “Active”.
